Usually solubility stands for how much of the substance goes into solution per volume. Read a low solubility as a poorly soluble substance. The term IC50 denotes the point on the concentration scale where inhibition reaches its midpoint. Usually Papp B→A stands for how fast a substance crosses the layer from the basolateral side. By bioavailability is commonly meant dose-corrected exposure relative to a reference, in per cent. A higher bioavailability goes with much systemic uptake. As usually defined, the half-life is how long it takes for the measured level to halve.

This is an account of results in ChEMBL document CHEMBL3853331, “Preparation, Antiepileptic Activity, and Cardiovascular Safety of Dihydropyrazoles as Brain-Penetrant T-Type Calcium Channel Blockers” (J Med Chem, 2016).

The nature of data set [1]: Aqueous solubility of the compound at pH 7 by UV-HPLC method. The format is physicochemical. Put shortly: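 Compound dispensed from a 10 mM DMSO stock and the solvent evaporated. Residue stirred 24 h at room temperature in buffer: citrate (55 mM) pH 4.0 or phosphate (67 mM) pH 7.0. Mixture filtered by centrifugation. Filtrate concentration measured by HPLC-UV against calibration solutions.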

Data set [2] in a line: Drug uptake in Wistar rat brain at 30 mg/kg, po measured after 1 hr. The data set is classed as ADME, organism-based. Conditions: read-out: Drug uptake. Put shortly:
(§1)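 Male Wistar rats given oral doses of 10, 30 or 100 mg/kg. Plasma, brain and CSF collected at 1 h, and at 3 h for the 10 mg/kg dose; compound concentrations measured in each.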

A further data set addresses Cytochrome P450 2D6 (Homo sapiens, UniProt P10635). In words: Inhibition of CYP2D6 (unknown origin).
The target in data set [3] is Voltage-dependent T-type calcium channel subunit alpha-1I (Homo sapiens, UniProt Q9P0X4). In words: Inhibition of human T-type calcium channel Cav3.3 expressed in CHO cells assessed as inhibition of calcium tail current at -90 mV holding potential measured after 150 secs by QPatch assay. The data set is classed as cell-based. The essentials: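 CHO cells stably expressing human Cav3.1, Cav3.2 or Cav3.3, automated QPatch recording. 3-ms depolarization to +20 mV from a holding potential of -90 or -60 mV. Ca2+ tail current measured at -60 mV. Cs-glutamate internal and TEA-Cl external solution with 5 mM Ca2+. Effect read 150 s after application.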

Another data set concerns MDR1. In words: Apparent permeability across basolateral to apical side in MDCK cells expressing MDR1 (unknown origin) at 1 uM. The format is ADME, cell-based, Canis lupus familiaris. The following applies: dog. Put shortly:
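MDR1-transfected MDCK cell monolayers. Compound tested at 1 µM. Apparent permeability measured in both directions, apical to basolateral and basolateral to apical. Efflux ratio taken from the two directional permeabilities.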

Data set [4] can be described thus: Drug uptake in Wistar rat CSF at 10 mg/kg, po measured after 3 hrs. The format is ADME, organism-based, Cerebrospinal fluid. The following applies: read-out: Drug uptake. Put shortly: as §1
The nature of data set [5]: Oral bioavailability in Wistar rat plasma at 2 mg/kg administered 2 hrs after aminobenzotriazol-treatment. The data set is classed as ADME, organism-based. The essentials: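 Rats dosed orally with the CYP inhibitor aminobenzotriazol 2 h before the iv dose of 0.2 mg/kg. Oral dose was 2 mg/kg.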
The nature of data set [6]: Half life in Wistar rat plasma at 0.2 mg/kg, iv. The data set is classed as ADME, organism-based. Put shortly:
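Male Wistar rats dosed iv at 0.2 mg/kg or po at 2 mg/kg. In the inhibited arm, the broad CYP inhibitor aminobenzotriazol was given orally 2 h before dosing. Clearance, Vss and half-life derived from plasma concentrations after the iv dose; Cmax and Tmax from the po dose.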

Data set [7] can be described thus: Plasma concentration in Wistar rat at 10 mg/kg, po measured after 3 hrs. The format is ADME, organism-based.
Data set [8] can be described thus: Drug uptake in Wistar rat CSF at 30 mg/kg, po measured after 1 hr. The data set is classed as ADME, organism-based, Cerebrospinal fluid. Conditions: read-out: Drug uptake. Put shortly: as §1

Converted amounts (≈) assume the structure as drawn.

Sequence of Voltage-dependent T-type calcium channel subunit alpha-1I (Q9P0X4 whole entry): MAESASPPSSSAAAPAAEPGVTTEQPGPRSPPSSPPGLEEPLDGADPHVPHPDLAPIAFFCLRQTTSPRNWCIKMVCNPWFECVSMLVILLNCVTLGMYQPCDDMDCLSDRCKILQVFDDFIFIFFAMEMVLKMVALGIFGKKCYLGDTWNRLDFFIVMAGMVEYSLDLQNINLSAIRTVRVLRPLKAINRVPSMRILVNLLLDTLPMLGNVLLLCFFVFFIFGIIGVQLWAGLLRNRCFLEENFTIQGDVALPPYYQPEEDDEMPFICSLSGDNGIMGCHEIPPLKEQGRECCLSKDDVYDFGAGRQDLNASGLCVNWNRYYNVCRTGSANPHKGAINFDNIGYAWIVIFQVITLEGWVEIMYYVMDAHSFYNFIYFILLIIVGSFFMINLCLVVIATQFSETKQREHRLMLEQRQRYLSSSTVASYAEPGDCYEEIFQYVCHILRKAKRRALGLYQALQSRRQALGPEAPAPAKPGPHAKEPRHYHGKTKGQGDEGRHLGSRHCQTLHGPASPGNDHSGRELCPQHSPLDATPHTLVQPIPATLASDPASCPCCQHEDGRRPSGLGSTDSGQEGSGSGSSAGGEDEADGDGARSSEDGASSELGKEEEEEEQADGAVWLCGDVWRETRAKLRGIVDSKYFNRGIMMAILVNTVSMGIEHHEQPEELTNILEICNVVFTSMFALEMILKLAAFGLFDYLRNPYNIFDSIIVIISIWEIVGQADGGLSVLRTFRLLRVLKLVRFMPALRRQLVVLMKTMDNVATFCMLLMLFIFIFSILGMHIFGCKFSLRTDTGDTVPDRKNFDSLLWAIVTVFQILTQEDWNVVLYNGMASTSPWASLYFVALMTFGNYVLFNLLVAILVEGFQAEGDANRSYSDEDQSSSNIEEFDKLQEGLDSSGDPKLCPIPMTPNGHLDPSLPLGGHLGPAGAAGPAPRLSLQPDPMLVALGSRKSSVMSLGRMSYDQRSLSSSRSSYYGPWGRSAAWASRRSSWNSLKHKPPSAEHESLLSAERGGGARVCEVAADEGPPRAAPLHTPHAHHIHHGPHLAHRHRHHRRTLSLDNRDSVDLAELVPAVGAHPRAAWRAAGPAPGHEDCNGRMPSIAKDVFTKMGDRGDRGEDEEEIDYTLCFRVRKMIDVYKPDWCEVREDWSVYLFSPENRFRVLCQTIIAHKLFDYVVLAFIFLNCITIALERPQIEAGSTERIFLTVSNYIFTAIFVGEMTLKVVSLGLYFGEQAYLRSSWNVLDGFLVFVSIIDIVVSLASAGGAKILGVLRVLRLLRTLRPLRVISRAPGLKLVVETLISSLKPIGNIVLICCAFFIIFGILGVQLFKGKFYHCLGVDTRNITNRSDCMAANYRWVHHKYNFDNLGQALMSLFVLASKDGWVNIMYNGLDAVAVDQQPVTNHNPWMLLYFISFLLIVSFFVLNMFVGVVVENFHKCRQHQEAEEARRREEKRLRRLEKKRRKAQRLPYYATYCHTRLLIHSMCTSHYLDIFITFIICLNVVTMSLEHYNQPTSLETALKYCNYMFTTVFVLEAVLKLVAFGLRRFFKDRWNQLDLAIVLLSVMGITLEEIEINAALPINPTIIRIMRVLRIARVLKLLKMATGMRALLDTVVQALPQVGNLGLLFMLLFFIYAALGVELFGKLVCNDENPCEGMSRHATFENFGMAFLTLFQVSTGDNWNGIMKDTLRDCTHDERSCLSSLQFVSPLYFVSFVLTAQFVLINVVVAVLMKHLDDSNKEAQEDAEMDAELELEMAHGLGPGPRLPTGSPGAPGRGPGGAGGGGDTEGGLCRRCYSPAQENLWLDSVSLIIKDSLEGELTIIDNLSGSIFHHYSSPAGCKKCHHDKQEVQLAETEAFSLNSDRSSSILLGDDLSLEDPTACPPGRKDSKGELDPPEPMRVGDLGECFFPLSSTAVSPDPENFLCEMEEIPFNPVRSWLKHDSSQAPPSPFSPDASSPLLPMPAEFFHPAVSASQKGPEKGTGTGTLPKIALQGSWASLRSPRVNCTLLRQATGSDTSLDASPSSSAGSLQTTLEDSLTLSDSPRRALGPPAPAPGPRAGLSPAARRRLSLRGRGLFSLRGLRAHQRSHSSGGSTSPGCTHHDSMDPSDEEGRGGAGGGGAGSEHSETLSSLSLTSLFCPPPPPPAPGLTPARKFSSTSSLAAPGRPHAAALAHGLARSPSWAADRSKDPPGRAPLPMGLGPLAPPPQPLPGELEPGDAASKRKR
Sequence of Cytochrome P450 2D6 (P10635 whole entry): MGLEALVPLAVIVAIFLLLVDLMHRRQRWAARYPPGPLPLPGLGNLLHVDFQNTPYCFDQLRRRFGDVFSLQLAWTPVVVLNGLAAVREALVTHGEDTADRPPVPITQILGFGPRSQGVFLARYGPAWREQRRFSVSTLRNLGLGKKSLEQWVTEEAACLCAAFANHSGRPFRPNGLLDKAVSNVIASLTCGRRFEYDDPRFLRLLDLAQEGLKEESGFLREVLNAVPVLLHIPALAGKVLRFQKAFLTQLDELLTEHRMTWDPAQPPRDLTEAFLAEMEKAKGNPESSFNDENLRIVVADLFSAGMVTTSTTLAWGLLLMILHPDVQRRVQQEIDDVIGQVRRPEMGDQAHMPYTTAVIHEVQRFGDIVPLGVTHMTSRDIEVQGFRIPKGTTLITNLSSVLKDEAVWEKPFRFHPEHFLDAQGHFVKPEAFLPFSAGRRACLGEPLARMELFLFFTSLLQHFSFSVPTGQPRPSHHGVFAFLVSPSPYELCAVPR

In the case of `O=C(Nc1ccc(F)cc1)N1N=C(c2ccncc2)CC1c1ccc(F)cc1` (stereo not given), the concentration in solution in data set [1] (solubility) came to 2 µg/mL (≈ 5.29 µM). For the same compound, the concentration at 1 h in data set [2] was 2.57 µM; in data set [8], 0.047 µM. In addition, the figures for the IC50 (against Cytochrome P450 2D6; in data set [3]) were 44 µM and 7 µM, respectively. In addition, the Papp B→A at 1 µM in the data set on MDR1 was 440 nm/s. Further, the concentration at 3 h in [4] is 0.029 µM; in data set [7], 0.29 µM. The compound also displayed a bioavailability in data set [5] of 100%. Further, the half-life in [6] was 7.1 h.
